Shown is part of a subset that was picked to be rich in hits.
T cruzi intra = intracellular Trypanosoma cruzi inhibition. activity score (inhibition), % at 5.01 µM. 22,000 tested, 4.9% active. intracellular Trypanosoma cruzi in host cells, plate reader. AID 651903; in the data active = activity score above about 55%; inconclusive = no clear call, values can overlap the other calls;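 also: parasites and compound incubated about four days before reading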
A1 apoptosis 2 = A1 inhibition read as caspase activation; MEF A1-2A-BIM cells, caspase-Glo luminescence, 3 h; percent of clofoctol response, DMSO zero; caspase activation, % (no concentration beside the values); 24,000 tested, under 10 active; AID 2465; in the data active = caspase activation above about 5.9%; inconclusive = no clear call, values can overlap the other calls; inactive = below about 2.2%
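System: mouse embryonic fibroblasts co-expressing A1 and BIM (A1-2A-BIM), primed for A1 dependence; amount: 2500 cells/well; doses: 50 nL pinned compound; schedule: cells settled overnight, compound exposure 3 h at 37 °C, 5% CO2; detection: Caspase-Glo 3/7 luminescence, 1 h at room temperature; read-out: Caspase-3/7 activation, seen as rise in luminescence signal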
INS-1E ATP HTS = preserves ATP levels in cytokine-treated INS-1E cells; INS-1E cytokine-induced death, ATP luminescence, 48 h; normalised: neutral wells 0, positive control 100; protection from cytokine-induced ATP loss, % at 10 µM; 20,000 tested, 0.1% active; AID 488910;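 active = mean replicate protection from cytokine-induced ATP loss at least 50% and at least 75% of replicates each reaching 50%; inconclusive = meets only one of the two criteria, mean or replicate share; inactive = fails both the mean and replicate share criteria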
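assay system = INS-1E rat insulinoma cells | amount = 8000 cells per well | medium = phenol-red-free RPMI with 5% fetal bovine serum | doses = one compound concentration, pin transfer | timing = 48 h cytokine plus compound treatment, 10 min reagent incubation | also added = IL-1β, TNF-α and IFN-γ cytokine mix | signal = CellTiter-Glo luminescence measuring cellular ATP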
Of the large screens only hits and unclear results are named; the others gave an inactive call.

Cc1ccccc1/C=N/NC(=O)CCCCCCC(=O)Nc1ccccc1O	none
C[C@@H]1CN([C@@H](C)CO)C(=O)c2cc(NC(=O)Nc3ccc(C(F)(F)F)cc3)ccc2O[C@@H]1CN(C)Cc1ccc(-c2ccccc2)cc1	T cruzi intra 64 (no result: A1 apoptosis 2)
C[C@H](CO)N1C[C@H](C)[C@@H](CN(C)S(=O)(=O)c2cccs2)Oc2c(NC(=O)Nc3ccc(C(F)(F)F)cc3)cccc2C1=O	none
C[C@H]1CN([C@@H](C)CO)C(=O)c2cccc(NC(=O)CCCCCC(=O)Nc3ccccc3N)c2O[C@@H]1CN(C)CC1CC1	T cruzi intra 77
COc1ccc(CN(C)C[C@@H]2Oc3ccc(NS(=O)(=O)c4c(C)noc4C)cc3C(=O)N([C@@H](C)CO)C[C@H]2C)cc1	none (no result: A1 apoptosis 2)
COc1ccc(NC(=O)Nc2ccc3c(c2)CC(=O)N([C@H](C)CO)C[C@H](C)[C@H](CN(C)Cc2ccc(-c4ccccc4)cc2)O3)cc1	none
O=C(O)CCCCCC(=O)N/N=C/c1cc(Br)ccc1O	none
O=C(O)CCCCCCC(=O)NN=C1CCCC1	none
C[C@H]1CN([C@@H](C)CO)C(=O)c2cc(NS(=O)(=O)c3cccs3)ccc2O[C@@H]1CN(C)Cc1ccc(C(F)(F)F)cc1	none (no result: T cruzi intra, INS-1E ATP HTS)
C[C@H]1CN([C@@H](C)CO)C(=O)Cc2cc(NC(=O)C3CCCCC3)ccc2O[C@H]1CN(C)Cc1ccc(Oc2ccccc2)cc1	none (no result: A1 apoptosis 2)
O=C(N/N=C/c1ccc(Br)o1)c1ccccn1	none
C[C@@H]1CN([C@H](C)CO)C(=O)c2cc(NS(=O)(=O)c3ccccc3)ccc2O[C@H]1CN(C)CC1CCCCC1	none (no result: A1 apoptosis 2)
CC12N=C3SCC(=O)N3[C@H](c3ccccc3O1)[C@H]2CO	none (no result: T cruzi intra, INS-1E ATP HTS)
C[C@@H]1CCCCO[C@@H](CN(C)CC2CCCCC2)[C@@H](C)CN([C@H](C)CO)C(=O)c2cc(NC(=O)Nc3cccc4ccccc34)ccc2O1	T cruzi intra 66.7 (no result: A1 apoptosis 2)
C[C@@H]1CN([C@H](C)CO)C(=O)c2cccc(NC(=O)CCCCCC(=O)Nc3ccccc3N)c2O[C@@H]1CN(C)CC1CC1	none
O=C(CCCCCC(=O)NN=C1CCCCCCC1)NO	none (no result: T cruzi intra, INS-1E ATP HTS)
COC(=O)CCCCCCC(=O)N/N=C/c1ccccc1Br	none (no result: A1 apoptosis 2)
C[C@H]1CN([C@@H](C)CO)C(=O)c2cccc(NC(=O)c3nc4ccccc4s3)c2O[C@@H]1CN(C)Cc1ccc2c(c1)OCO2	T cruzi intra 59 (no result: A1 apoptosis 2)
C[C@H](CO)N1C[C@H](C)[C@H](CN(C)S(C)(=O)=O)Oc2ncc(C#Cc3cccc(F)c3)cc2C1=O	none (no result: A1 apoptosis 2, INS-1E ATP HTS)
C[C@@H]1CN([C@@H](C)CO)C(=O)c2cccc(NC(=O)Nc3ccc(C(F)(F)F)cc3)c2O[C@H]1CN(C)S(=O)(=O)c1cccs1	T cruzi intra 79
O=C(NO)c1ccc(C(=O)N/N=C/c2ccncc2Br)cc1	none
O=C(NCc1ccccc1)C1=C[C@@H](c2cccs2)C[C@@H](OCCCCO)O1	none (no result: T cruzi intra, INS-1E ATP HTS)
C[C@H]1CN([C@@H](C)CO)C(=O)c2cccc(NC(=O)c3ccncc3)c2O[C@@H]1CN(C)Cc1ccc(C(=O)O)cc1	none
C[C@H](CO)N1C[C@H](C)[C@@H](CN(C)Cc2ccc(-c3ccccc3)cc2)Oc2ccc(NS(=O)(=O)c3cccs3)cc2CC1=O	none (no result: T cruzi intra, INS-1E ATP HTS)
C[C@@H]1CN([C@H](C)CO)C(=O)c2cccc(NC(=O)c3ccncc3)c2O[C@H]1CN(C)Cc1ccccc1	T cruzi intra 80 (no result: A1 apoptosis 2)
C[C@@H]1CN([C@@H](C)CO)C(=O)Cc2cc(NC(=O)Nc3cccc4ccccc34)ccc2O[C@@H]1CN(C)Cc1ccc(-c2ccccc2)cc1	none (no result: A1 apoptosis 2)
COc1ccc(S(=O)(=O)N(C)C[C@@H]2Oc3ncc(C#Cc4ccc(C(F)(F)F)cc4)cc3C(=O)N([C@H](C)CO)C[C@@H]2C)cc1	T cruzi intra 82 (no result: A1 apoptosis 2)
C[C@H](CO)N1C[C@H](C)[C@H](CN(C)Cc2ccccc2)Oc2ccc(N(C)C)cc2C1=O	none
C[C@@H]1CN([C@@H](C)CO)C(=O)Cc2cc(NS(=O)(=O)c3ccc(F)cc3)ccc2O[C@@H]1CN(C)Cc1ccc(C(=O)Nc2ccccc2N)cc1	none
C[C@H](CO)N1C[C@H](C)[C@@H](CN(C)Cc2ccc(C(=O)Nc3ccccc3N)cc2)Oc2ccc(NS(=O)(=O)c3ccccc3)cc2CC1=O	none (no result: T cruzi intra, INS-1E ATP HTS)
COC(=O)C[C@H]1O[C@@]2(C[C@@H]1[Si](C)(C)C)C(=O)N(C)c1ccccc12	none (no result: T cruzi intra, INS-1E ATP HTS)
C[C@@H]1CCCCO[C@@H](CN(C)C(=O)Nc2ccc(C(F)(F)F)cc2)[C@@H](C)CN([C@H](C)CO)C(=O)c2cc(NC(=O)c3ccccc3)ccc2O1	T cruzi intra 59
C[C@@H]1CN([C@@H](C)CO)C(=O)Cc2cc(NC(=O)Cc3cn(C)c4ccccc34)ccc2O[C@@H]1CN(C)Cc1ccc(C(=O)Nc2ccccc2N)cc1	none (no result: T cruzi intra, INS-1E ATP HTS)
C[C@@H]1CN([C@@H](C)CO)C(=O)Cc2cc(NC(=O)Nc3cccc4ccccc34)ccc2O[C@@H]1CN(C)Cc1ccc(C(F)(F)F)cc1	T cruzi intra 91
COc1ccc(Br)c(/C=N/NC(=O)CCCCC(=O)NO)c1	none (no result: T cruzi intra, INS-1E ATP HTS)
C[C@@H]1CN([C@@H](C)CO)C(=O)c2cccc(NC(=O)CCCCCC(=O)Nc3ccccc3N)c2O[C@H]1CN(C)CC1CC1	T cruzi intra 60 (no result: A1 apoptosis 2)
O=C(N/N=C/c1ccc(Br)o1)c1ccccc1O	none
CC(C)=CCC[C@@H](C)C/C=N/NC(=O)c1ccccn1	none
Cc1ccc(S(=O)(=O)Nc2ccc3c(c2)CC(=O)N([C@H](C)CO)C[C@H](C)[C@@H](CN(C)Cc2ccc(-c4ccccc4)cc2)O3)cc1	none (no result: T cruzi intra, INS-1E ATP HTS)
COc1ccc([Si](C)(C)[C@@H]2[C@@H](CCn3cc(CCO)nn3)O[C@]3(C(=O)N(C)c4c(Br)cc(C)cc43)[C@H]2C)cc1	none (no result: T cruzi intra, INS-1E ATP HTS)
COc1ccc(CN(C)C[C@H]2OCCCC[C@H](C)Oc3ccc(NC(=O)Nc4ccc(C(F)(F)F)cc4)cc3C(=O)N([C@H](C)CO)C[C@@H]2C)cc1	none (no result: T cruzi intra, INS-1E ATP HTS)
C[C@@H]1CN([C@H](C)CO)C(=O)Cc2cc(NC(=O)CCCCCC(=O)Nc3ccccc3N)ccc2O[C@@H]1CN(C)Cc1ccc(Cl)c(Cl)c1	T cruzi intra 66 (no result: A1 apoptosis 2)
Cc1ccc(S(=O)(=O)N(C)C[C@@H]2Oc3c(NC(=O)Nc4cccc5ccccc45)cccc3C(=O)N([C@@H](C)CO)C[C@H]2C)cc1	INS-1E ATP HTS 62
C[C@@H]1CN([C@H](C)CO)C(=O)Cc2cc(NS(=O)(=O)c3ccccc3)ccc2O[C@@H]1CN(C)Cc1ccc(-c2ccccc2)cc1	T cruzi intra 70.7
O=C(CCCCCCC(=O)Nc1ccccc1O)N/N=C/c1cccc(C(=O)O)c1	none
CO[C@H]1O[C@H](CO)[C@@H](OC(=O)Nc2ccccc2)[C@H](OC(=O)Nc2ccccc2)[C@@H]1OC(=O)Nc1ccccc1	none (no result: T cruzi intra, INS-1E ATP HTS)
COc1ccc(CN(C)C[C@H]2OCCCC[C@@H](C)Oc3ccc(NC(=O)Nc4ccc(C(F)(F)F)cc4)cc3C(=O)N([C@H](C)CO)C[C@@H]2C)cc1	T cruzi intra 67 (no result: A1 apoptosis 2)
C[C@@H]1CN([C@H](C)CO)C(=O)Cc2cc(NC(=O)Cc3cn(C)c4ccccc34)ccc2O[C@@H]1CN(C)Cc1ccc(Oc2ccccc2)cc1	T cruzi intra 65

From PubChem BioAssay
